{"source": "ChEMBL document CHEMBL5705899", "about": "(Biochem J, 2014)", "key": {"[1]": {"target": "Mitogen-activated protein kinase kinase kinase 5 (Homo sapiens) (UniProt Q99683)", "assay": "Inhibition of recombinant human N-terminal GST-tagged ASK1 (670 to 950 residues) expressed in Escherichia coli assessed as remaining activity at 1 uM using MBP as substrate incubated for 30 mins in presence of [gamma-33P]ATP by filter binding method relative to control"}, "[2]": {"target": "MAP kinase-interacting serine/threonine-protein kinase 1 (Homo sapiens) (UniProt Q9BUB5)", "sequence (Q9BUB5 whole entry, looked up, the tested form may be a part)": "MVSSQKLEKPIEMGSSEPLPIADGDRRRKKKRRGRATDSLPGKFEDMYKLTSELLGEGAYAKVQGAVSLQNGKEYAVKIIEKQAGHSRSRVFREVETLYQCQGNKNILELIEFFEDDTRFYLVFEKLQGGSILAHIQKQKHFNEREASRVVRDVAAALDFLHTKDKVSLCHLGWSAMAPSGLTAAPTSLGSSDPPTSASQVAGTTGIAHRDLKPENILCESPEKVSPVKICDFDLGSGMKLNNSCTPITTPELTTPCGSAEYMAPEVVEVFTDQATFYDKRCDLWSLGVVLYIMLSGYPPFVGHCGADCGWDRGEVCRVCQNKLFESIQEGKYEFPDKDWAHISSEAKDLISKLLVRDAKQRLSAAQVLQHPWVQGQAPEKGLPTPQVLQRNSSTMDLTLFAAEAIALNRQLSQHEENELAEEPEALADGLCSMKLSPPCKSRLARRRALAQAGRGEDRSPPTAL", "assay": "Inhibition of recombinant human N-terminal GST-tagged C-terminal His6-tagged MNK1 (2 to 424 residues) expressed in Escherichia coli assessed as remaining activity at 1 uM using eIF4E as substrate incubated for 30 mins in presence of [gamma-33P]ATP by filter binding method relative to control"}, "[3]": {"target": "Mitogen-activated protein kinase 9 (Homo sapiens) (UniProt P45984)", "assay": "(§1) Inhibition of recombinant human N-terminal His6-tagged JNK2 (1 to 424 residues) expressed in baculovirus infected Sf21 cells assessed as remaining activity at 1 uM using ATF2 as substrate incubated for 30 mins in presence of [gamma-33P]ATP by filter binding method relative to control"}, "[4]": {"target": "Serine/threonine-protein kinase SIK3 (Homo sapiens) (UniProt Q9Y2K2)", "sequence (Q9Y2K2 whole entry, looked up)": "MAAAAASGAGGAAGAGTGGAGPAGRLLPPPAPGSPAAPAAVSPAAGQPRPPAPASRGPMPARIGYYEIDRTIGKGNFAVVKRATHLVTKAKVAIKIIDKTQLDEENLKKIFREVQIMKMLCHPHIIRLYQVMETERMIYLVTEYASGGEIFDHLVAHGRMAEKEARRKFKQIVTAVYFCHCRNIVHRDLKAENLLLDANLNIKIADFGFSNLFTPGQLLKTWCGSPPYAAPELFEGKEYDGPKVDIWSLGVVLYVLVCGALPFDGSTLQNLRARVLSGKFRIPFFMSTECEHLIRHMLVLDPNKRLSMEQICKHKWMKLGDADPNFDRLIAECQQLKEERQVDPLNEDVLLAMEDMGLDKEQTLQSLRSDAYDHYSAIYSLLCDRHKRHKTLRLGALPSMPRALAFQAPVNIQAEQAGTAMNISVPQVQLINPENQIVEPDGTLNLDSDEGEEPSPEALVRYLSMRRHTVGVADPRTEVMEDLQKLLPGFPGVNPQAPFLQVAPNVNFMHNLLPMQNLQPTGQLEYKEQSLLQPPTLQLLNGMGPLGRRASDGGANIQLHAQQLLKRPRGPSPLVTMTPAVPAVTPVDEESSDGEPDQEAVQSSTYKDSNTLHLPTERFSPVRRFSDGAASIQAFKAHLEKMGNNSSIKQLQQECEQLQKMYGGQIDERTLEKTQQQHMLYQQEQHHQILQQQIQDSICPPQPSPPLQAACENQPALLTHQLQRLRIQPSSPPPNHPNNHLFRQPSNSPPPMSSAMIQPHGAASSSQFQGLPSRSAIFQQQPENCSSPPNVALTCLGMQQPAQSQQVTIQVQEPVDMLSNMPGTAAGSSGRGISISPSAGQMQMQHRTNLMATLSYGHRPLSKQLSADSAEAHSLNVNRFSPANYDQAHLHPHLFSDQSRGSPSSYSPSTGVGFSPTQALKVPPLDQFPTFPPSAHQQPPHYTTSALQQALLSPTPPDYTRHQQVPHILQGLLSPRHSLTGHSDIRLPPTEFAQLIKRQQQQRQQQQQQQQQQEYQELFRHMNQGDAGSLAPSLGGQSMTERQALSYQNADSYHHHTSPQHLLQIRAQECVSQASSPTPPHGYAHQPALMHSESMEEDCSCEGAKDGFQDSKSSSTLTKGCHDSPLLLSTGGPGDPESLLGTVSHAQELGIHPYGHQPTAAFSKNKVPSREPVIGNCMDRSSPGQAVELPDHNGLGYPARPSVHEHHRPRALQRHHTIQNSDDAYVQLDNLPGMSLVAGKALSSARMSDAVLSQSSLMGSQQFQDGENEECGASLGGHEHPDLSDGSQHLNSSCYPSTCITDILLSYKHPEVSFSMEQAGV", "assay": "as §1, with “GST and HA-tagged SIK3 (2” for “His6-tagged JNK2 (1”, “1369” for “424”, “ALNRTSSDSALHRRR” for “ATF2”"}, "[5]": {"target": "Ribosomal protein S6 kinase alpha-3 (Homo sapiens) (UniProt P51812)", "assay": "Inhibition of recombinant human N-terminal His6-tagged RSK2 (2 to 740 residues) expressed in baculovirus infected Sf21 cells assessed as remaining activity at 1 uM using KKLNRTLSVA as substrate incubated for 30 mins in presence of [gamma-33P]ATP by filter binding method relative to control"}, "[6]": {"target": "Tyrosine-protein kinase Lck (Homo sapiens) (UniProt P06239)", "sequence (P06239 2-509 limits assumed)": "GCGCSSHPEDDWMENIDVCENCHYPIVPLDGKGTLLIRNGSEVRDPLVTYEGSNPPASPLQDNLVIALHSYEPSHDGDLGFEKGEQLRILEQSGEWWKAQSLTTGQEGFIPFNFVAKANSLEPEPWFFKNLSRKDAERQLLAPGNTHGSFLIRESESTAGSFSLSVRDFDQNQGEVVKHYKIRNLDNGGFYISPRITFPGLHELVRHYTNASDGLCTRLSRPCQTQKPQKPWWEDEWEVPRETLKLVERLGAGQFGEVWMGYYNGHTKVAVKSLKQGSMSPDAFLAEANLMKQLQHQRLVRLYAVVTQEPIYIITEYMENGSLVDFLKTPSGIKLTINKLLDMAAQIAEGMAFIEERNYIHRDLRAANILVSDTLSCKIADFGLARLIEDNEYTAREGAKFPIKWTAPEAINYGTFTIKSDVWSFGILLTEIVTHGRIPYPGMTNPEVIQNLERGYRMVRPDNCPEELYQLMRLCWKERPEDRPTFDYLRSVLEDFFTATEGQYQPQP", "assay": "Inhibition of human LCK at 1 uM using polyEY as substrate in presence of 33P-ATP by ProQinase assay"}, "[7]": {"target": "MAP kinase-interacting serine/threonine-protein kinase 1 (Homo sapiens) (UniProt Q9BUB5)", "assay": "Inhibition of human MKNK1 at 1 uM using RB-S6P as substrate in presence of 33P-ATP by ProQinase assay"}, "[8]": {"target": "Calcium/calmodulin-dependent protein kinase type IV (Homo sapiens) (UniProt Q16566)", "assay": "Inhibition of human CAMK4 at 1 uM using JUN as substrate in presence of 33P-ATP by ProQinase assay"}, "[9]": {"target": "Protein kinase C iota type (Homo sapiens) (UniProt P41743)", "sequence (P41743 whole entry)": "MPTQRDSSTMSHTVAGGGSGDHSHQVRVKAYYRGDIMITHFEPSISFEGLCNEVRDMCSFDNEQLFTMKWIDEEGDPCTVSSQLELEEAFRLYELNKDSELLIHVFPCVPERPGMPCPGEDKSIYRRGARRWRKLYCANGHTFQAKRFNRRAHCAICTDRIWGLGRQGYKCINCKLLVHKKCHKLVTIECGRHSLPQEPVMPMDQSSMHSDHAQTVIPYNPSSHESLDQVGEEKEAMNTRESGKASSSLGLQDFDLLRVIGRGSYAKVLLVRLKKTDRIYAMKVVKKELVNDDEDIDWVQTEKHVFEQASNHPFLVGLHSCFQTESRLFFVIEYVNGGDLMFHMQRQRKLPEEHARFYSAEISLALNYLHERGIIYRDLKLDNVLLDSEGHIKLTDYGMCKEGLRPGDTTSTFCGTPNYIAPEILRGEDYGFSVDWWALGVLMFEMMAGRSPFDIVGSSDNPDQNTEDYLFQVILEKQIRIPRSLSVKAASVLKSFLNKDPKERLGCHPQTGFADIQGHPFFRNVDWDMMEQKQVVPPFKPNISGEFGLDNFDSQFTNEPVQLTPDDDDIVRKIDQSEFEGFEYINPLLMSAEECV", "assay": "Inhibition of human PKCiota at 1 uM using 3xChocktide-PKC as substrate in presence of 33P-ATP by ProQinase assay"}, "[10]": {"target": "Serine/threonine-protein kinase TAO3 (Homo sapiens) (UniProt Q9H2K8)", "assay": "Inhibition of human TAOK3 at 1 uM using 3xChocktide-PKC as substrate in presence of 33P-ATP by ProQinase assay"}, "[11]": {"target": "Serine/threonine-protein kinase Nek9 (Homo sapiens) (UniProt Q8TD19)", "assay": "Inhibition of human NEK9 at 1 uM using RBER-GSK3 as substrate in presence of 33P-ATP by ProQinase assay"}, "[12]": {"target": "Serine/threonine-protein kinase N2 (Homo sapiens) (UniProt Q16513)", "assay": "Inhibition of human PRK2 at 1 uM using RBER-CHKtide as substrate in presence of 33P-ATP by ProQinase assay"}, "[13]": {"target": "Serine/threonine-protein kinase PLK2 (Homo sapiens) (UniProt Q9NYY3)", "sequence (Q9NYY3 whole entry, looked up)": "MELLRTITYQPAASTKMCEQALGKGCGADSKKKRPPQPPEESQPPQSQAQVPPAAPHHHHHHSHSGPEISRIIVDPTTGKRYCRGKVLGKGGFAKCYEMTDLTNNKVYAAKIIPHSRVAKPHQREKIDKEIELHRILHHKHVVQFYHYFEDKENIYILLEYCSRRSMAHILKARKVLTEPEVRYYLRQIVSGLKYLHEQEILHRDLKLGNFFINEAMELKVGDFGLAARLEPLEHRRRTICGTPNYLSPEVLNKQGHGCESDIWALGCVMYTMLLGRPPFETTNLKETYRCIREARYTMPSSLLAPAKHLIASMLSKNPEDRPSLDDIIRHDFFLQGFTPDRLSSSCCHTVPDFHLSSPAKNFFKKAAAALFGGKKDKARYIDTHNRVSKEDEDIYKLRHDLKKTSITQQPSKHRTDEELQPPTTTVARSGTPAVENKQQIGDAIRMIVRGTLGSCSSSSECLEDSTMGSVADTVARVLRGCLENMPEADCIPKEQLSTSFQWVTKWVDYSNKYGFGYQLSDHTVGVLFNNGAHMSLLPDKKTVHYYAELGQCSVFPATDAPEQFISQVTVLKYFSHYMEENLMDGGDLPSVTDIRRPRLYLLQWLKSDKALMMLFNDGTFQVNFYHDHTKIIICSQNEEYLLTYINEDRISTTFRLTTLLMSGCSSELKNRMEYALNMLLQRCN", "assay": "Inhibition of human SNK at 1 uM using RBER-GSK3 as substrate in presence of 33P-ATP by ProQinase assay"}, "[14]": {"target": "Platelet-derived growth factor receptor beta (Homo sapiens) (UniProt P09619)", "sequence (P09619 whole entry)": "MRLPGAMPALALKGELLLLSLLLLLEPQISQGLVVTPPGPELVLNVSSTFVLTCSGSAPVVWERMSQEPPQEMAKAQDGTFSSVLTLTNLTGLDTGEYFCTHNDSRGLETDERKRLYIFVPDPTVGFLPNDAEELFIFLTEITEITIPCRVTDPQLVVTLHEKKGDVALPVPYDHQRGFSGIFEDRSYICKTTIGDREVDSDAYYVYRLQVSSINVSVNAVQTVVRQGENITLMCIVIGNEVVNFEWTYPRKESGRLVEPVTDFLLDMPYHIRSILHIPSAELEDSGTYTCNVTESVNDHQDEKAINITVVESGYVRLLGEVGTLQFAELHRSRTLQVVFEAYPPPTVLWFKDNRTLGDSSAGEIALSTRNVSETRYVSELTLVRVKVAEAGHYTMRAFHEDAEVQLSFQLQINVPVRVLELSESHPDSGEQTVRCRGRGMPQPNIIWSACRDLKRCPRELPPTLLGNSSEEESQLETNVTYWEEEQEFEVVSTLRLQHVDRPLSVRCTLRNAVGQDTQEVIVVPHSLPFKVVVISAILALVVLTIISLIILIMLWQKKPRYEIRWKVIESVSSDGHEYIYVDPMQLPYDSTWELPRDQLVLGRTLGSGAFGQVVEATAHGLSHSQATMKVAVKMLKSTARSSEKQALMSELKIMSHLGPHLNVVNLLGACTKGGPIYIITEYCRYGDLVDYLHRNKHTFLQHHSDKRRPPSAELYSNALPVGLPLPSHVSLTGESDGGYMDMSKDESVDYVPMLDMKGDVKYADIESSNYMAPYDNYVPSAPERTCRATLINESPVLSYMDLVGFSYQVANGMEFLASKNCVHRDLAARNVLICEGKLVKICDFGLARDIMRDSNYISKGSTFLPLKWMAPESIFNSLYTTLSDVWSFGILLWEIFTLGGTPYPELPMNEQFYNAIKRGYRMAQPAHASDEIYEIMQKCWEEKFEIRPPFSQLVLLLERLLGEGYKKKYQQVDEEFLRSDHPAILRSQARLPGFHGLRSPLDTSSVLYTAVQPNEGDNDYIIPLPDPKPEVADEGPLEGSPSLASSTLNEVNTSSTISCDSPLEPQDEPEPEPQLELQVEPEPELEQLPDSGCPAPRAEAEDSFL", "assay": "Inhibition of human PDGFRbeta at 1 uM using poly(Ala,Glu,Lys,Tyr) as substrate in presence of 33P-ATP by ProQinase assay"}, "[15]": {"target": "CDK2/Cyclin A2 (Homo sapiens) (UniProt P24941+P20248)", "assay": "Inhibition of human CDK2/CycA2 at 1 uM using RBER-CHKtide as substrate in presence of 33P-ATP by ProQinase assay", "assay_type": "protein-complex assay"}, "[16]": {"target": "Glycogen synthase kinase-3 beta (Homo sapiens) (UniProt P49841)", "assay": "Inhibition of human GSK3beta at 1 uM using RBER-CHKtide as substrate in presence of 33P-ATP by ProQinase assay"}, "[17]": {"target": "Serine/threonine-protein kinase D3 (Homo sapiens) (UniProt O94806)", "assay": "Inhibition of human PKCnu at 1 uM using bio-4xCHKT as substrate in presence of 33P-ATP by ProQinase assay"}, "[18]": {"target": "Ribosomal protein S6 kinase alpha-1 (Homo sapiens) (UniProt Q15418)", "assay": "Inhibition of human RPS6KA1 at 1 uM using RBER-CHKtide as substrate in presence of 33P-ATP by ProQinase assay"}, "[19]": {"target": "DNA-dependent protein kinase catalytic subunit (Homo sapiens) (UniProt P78527)", "assay": "Inhibition of human DNPK1 at 1 uM using RBER-GSK3 as substrate in presence of 33P-ATP by ProQinase assay"}, "TAK1/TAB1 (Homo sapiens)": {"target": "TAK1/TAB1 (Homo sapiens) (UniProt Q15750+O43318)", "assay": "Inhibition of human MAP3K7/MAP3K7IP1 at 1 uM using RB-S6P as substrate in presence of 33P-ATP by ProQinase assay", "assay_type": "protein-complex assay"}, "[20]": {"target": "Mitogen-activated protein kinase 14 (Homo sapiens) (UniProt Q16539)", "assay": "Inhibition of human p38alpha at 1 uM using ATF2 as substrate in presence of 33P-ATP by ProQinase assay"}, "[21]": {"target": "Choline/ethanolamine kinase (Homo sapiens) (UniProt Q9Y259)", "sequence (Q9Y259 whole entry, the tested form may be a part)": "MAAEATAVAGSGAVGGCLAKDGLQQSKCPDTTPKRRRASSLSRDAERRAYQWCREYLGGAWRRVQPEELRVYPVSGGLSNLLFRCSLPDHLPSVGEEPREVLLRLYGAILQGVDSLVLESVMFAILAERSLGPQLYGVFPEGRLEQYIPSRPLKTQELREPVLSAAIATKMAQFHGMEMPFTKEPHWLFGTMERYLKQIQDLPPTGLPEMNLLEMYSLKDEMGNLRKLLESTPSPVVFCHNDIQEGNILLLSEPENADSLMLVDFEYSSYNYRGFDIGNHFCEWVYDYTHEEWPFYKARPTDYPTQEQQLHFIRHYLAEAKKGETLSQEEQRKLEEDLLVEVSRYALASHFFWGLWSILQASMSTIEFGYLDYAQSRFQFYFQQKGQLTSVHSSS", "assay": "Inhibition of recombinant human N-terminal GST-tagged CHKbeta (1 to 395 residues) expressed in Escherichia coli at 1 uM using choline chloride as substrate incubated for 40 mins by ADP-Glo assay"}, "[22]": {"target": "Phosphatidylinositol 4,5-bisphosphate 3-kinase catalytic subunit delta isoform (Homo sapiens) (UniProt O00329)", "assay": "Inhibition of p100delta (unknown origin) at 1 uM"}, "[23]": {"target": "Phosphatidylinositol 4-phosphate 5-kinase type-1 gamma (Homo sapiens, UniProt O60331)", "assay": "Inhibition of human PIP5K1C using PI/PS as substrate by ADP-Glo assay"}, "U2OS": {"test_system": "U2OS", "assay": "Inhibition of PI3K in human U2OS cells expressing FLAG-tagged SGK3 assessed as reduction in AKT phosphorylation at S473 residues at 0.01 to 1 uM 1 hr by immunoblot analysis", "assay_type": "cell-based", "conditions": "dose 0.01-1 µM", "method_in_brief": "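Flp-In T-REx U2OS cells were grown in McCoy medium with 10% FBS. Expression of C-terminally FLAG-tagged full-length SGK3 was induced with 0.01 mg/ml doxycycline for 24 h. Cells were treated with inhibitor for 1 h and lysed in phosphatase-inhibitor buffer. Lysates were cleared at 16000 g for 10 min at 4°C, protein was measured by Bradford, and phosphorylation was read by immunoblot with ECL detection.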"}}, "note": "Activity calls are given as the source filed them. The calls are words filed in the database; no cut-off is given here."}
{"smiles": "CC(C)(O)CNc1ncc(-c2ccnc(Nc3ccnc(Cl)c3)n2)c(CC2CC2)n1", "values": [{"measurement": "Activity", "setting": "[1]", "value": 124, "unit": "%"}, {"measurement": "Activity", "setting": "[2]", "value": 122, "unit": "%"}, {"measurement": "Activity", "setting": "[3]", "value": 113, "unit": "%"}, {"measurement": "Activity", "setting": "[4]", "value": 112, "unit": "%"}, {"measurement": "Activity", "setting": "[5]", "value": 103, "unit": "%"}, {"measurement": "inhibition", "setting": "[6]", "value": "inactive"}, {"measurement": "inhibition", "setting": "[7]", "value": "inactive"}, {"measurement": "inhibition", "setting": "[8]", "value": "inactive"}, {"measurement": "inhibition", "setting": "[9]", "value": "inactive"}, {"measurement": "inhibition", "setting": "[10]", "value": "inactive"}, {"measurement": "inhibition", "setting": "[11]", "value": "inactive"}, {"measurement": "inhibition", "setting": "[12]", "value": "inactive"}, {"measurement": "inhibition", "setting": "[13]", "value": "inactive"}, {"measurement": "inhibition", "setting": "[14]", "value": "inactive"}, {"measurement": "inhibition", "setting": "[15]", "value": "inactive"}, {"measurement": "inhibition", "setting": "[16]", "value": "inactive"}, {"measurement": "inhibition", "setting": "[17]", "value": "inactive"}, {"measurement": "inhibition", "setting": "[18]", "value": "inactive"}, {"measurement": "inhibition", "setting": "[19]", "value": "inactive"}, {"measurement": "inhibition", "setting": "TAK1/TAB1 (Homo sapiens)", "value": "inactive"}, {"measurement": "inhibition", "setting": "[20]", "value": "inactive"}, {"measurement": "inhibition", "setting": "[21]", "value": "inactive"}, {"measurement": "inhibition", "setting": "[22]", "value": "inactive"}, {"measurement": "IC50", "setting": "[23]", "value": 3.37, "unit": "µM"}, {"measurement": "inhibition", "setting": "U2OS", "value": "inactive"}]}
